Experimental data published in ChEMBL document CHEMBL5223179, “Phenyl Dihydrouracil: An Alternative Cereblon Binder for PROTAC Design” (ACS Med Chem Lett, 2023).
Values belong to the compound of their own block, whether it stands above or below them. Calls of active or inactive are those of the source. The calls are words filed in the database; no cut-off is given here.

Assays:
[1] = Permeability in human Caco-2 cells after 2 hrs by UPLC/MS analysis; assay type: ADME, cell-based; settings: caco-2, 2 h
[2] = molecular target: Eukaryotic peptide chain release factor GTP-binding subunit ERF3A (Homo sapiens) (UniProt P15170); assay: Induction of GSPT1 degradation in human KOPT-K1 cells upto 100 nM incubated for 4 hrs by immunoblotting analysis; assay type: cell-based
In short: (§1)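 KOPT-K1 cells were treated with compound at concentrations up to 100 nM. Endogenous GSPT1, IKZF1 and CK1α abundance was assessed by immunoblotting.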

[3] = molecular target: Casein kinase I isoform alpha (Homo sapiens) (UniProt P48729); assay: Induction of CK1alpha degradation in human KOPT-K1 cells upto 100 nM incubated for 4 hrs by immunoblotting analysis; assay type: cell-based; in short: as §1
[4] = molecular target: T1, Tyrosine-protein kinase Lck (Homo sapiens, UniProt P06239); assay: Induction of LCK degradation in human KOPT-K1 cells assessed as maximum degradation after 4 hrs by immunoblotting analysis relative to control; assay type: cell-based
In short: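 KOPT-K1 cells were treated with increasing concentrations of compound for 4 h. Endogenous LCK was assessed by immunoblot. Degradation was calculated from quantified band intensities, and DC50 from the average of three independent experiments.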
Target sequence in this assay (P06239 2-509 limits assumed): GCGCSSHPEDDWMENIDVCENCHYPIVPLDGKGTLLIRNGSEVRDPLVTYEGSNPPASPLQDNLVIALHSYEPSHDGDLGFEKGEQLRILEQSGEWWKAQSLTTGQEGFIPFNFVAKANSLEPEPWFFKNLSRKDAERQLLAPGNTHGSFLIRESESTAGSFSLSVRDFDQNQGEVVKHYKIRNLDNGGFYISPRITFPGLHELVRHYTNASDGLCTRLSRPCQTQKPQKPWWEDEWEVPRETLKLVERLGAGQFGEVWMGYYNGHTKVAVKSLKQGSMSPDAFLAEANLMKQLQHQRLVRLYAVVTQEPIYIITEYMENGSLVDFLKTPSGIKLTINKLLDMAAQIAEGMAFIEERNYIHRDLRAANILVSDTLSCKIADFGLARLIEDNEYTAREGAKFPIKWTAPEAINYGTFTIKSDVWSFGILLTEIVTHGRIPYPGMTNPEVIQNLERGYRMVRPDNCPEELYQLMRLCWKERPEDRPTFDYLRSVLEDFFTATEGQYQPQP

[5] = molecular target: T1, Tyrosine-protein kinase Lck; assay: Induction of HiBiT-tagged LCK degradation in human KOPT-K1 cells after 4 hrs by microplate reader analysis; assay type: cell-based
Target sequence in this assay (P06239 whole entry): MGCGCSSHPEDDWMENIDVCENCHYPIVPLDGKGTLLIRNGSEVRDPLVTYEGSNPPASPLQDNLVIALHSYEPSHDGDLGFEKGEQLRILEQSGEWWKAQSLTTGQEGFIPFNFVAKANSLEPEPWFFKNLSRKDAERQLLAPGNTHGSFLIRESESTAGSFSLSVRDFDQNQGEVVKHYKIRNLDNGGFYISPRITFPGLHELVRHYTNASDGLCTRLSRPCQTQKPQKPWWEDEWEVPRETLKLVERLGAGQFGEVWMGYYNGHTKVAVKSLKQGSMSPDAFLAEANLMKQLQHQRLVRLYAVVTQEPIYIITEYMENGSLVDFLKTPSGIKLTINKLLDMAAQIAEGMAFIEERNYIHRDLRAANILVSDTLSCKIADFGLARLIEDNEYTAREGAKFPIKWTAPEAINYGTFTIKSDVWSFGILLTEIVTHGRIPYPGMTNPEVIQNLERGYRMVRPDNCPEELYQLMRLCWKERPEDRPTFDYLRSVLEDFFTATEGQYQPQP

KOPTK1 [6] = assay: Cytotoxicity against human KOPT-K1 cells incubated for 24 hrs by Celltiter-Glo assay; assay type: functional; settings: read-out: LC50 (the source's name)
In short: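 KOPT-K1 human T-ALL cells exposed to compound for 24 h. Viability read by CellTiter-Glo luminescence. LC50 derived from concentration-response curves.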

[7] = molecular target: DNA-binding protein Ikaros (Homo sapiens) (UniProt Q13422); assay: Induction of IKZF1 degradation in human KOPT-K1 cells upto 100 nM incubated for 4 hrs by immunoblotting analysis; assay type: cell-based; in short: as §1
[8] = molecular target: T1, Tyrosine-protein kinase Lck; assay: Induction of LCK degradation in human KOPT-K1 cells after 4 hrs by immunoblotting analysis; assay type: cell-based
Target sequence in this assay (P06239 whole entry): as above

KOPTK1 [9] = assay: Cytotoxicity against human KOPT-K1 cells incubated for 72 hrs by Celltiter-Glo assay; assay type: functional; settings: for CC50: read-out: LC50 (the source's name)
In short: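 Human T-ALL KOPT-K1 cells treated with compounds for 72 h. Viability measured by CellTiter-Glo. LC50 fitted from dose-response data, reported as the mean of three independent experiments ± SD.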

[10] = Metabolic stability in mouse liver microsomes assessed as clearance measured upto 240 mins in presence of NADPH regenerating system by LC-MS/MS analysis; assay type: ADME, Microsome; settings: 4 h
[11] = Chemical stability of compound in human KOPT-K1 cell culture media assessed as half life incubated upto 48 hrs; assay type: physicochemical
In short: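 Compound stability followed in KOPT-K1 cell culture medium over time; half-life derived from the remaining compound.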

[12] = molecular target: Eukaryotic peptide chain release factor GTP-binding subunit ERF3A (Homo sapiens) (UniProt P15170); assay: Induction of HiBiT-tagged GSPT1 degradation in HEK293T cells upto 10 uM incubated for 4 hrs; assay type: cell-based
In short: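 HiBiT-tagged GSPT1 in HEK293T cells was measured after compound exposure at concentrations up to 10 μM.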

[13] = molecular target: Protein cereblon/DNA damage-binding protein 1 (Homo sapiens, UniProt Q96SW2); assay: Displacement of Cy5-O-Len from 6His-tagged CRBN/DDB1 (unknown origin) incubated for 1 hr under dark condition by fluorescence polarization assay; assay type: protein assay
[14] = Metabolic stability in mouse liver microsomes assessed as half life measured upto 240 mins in presence of NADPH regenerating system by LC-MS/MS analysis; assay type: ADME, Microsome

Chain of Eukaryotic peptide chain release factor GTP-binding subunit ERF3A (Homo sapiens) (P15170 whole entry): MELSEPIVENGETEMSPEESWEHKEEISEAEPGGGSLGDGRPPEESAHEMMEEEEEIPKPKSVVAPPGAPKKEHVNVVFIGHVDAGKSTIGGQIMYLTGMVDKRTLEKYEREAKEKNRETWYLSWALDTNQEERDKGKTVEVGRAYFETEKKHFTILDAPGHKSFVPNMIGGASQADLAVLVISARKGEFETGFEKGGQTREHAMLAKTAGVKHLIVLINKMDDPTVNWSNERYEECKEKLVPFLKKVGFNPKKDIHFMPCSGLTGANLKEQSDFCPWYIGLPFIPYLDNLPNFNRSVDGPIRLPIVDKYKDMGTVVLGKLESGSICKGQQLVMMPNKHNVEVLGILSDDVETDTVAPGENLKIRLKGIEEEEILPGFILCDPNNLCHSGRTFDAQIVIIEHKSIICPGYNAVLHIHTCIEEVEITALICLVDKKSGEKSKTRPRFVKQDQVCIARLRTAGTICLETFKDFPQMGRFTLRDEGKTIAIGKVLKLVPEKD
Chain of Casein kinase I isoform alpha (Homo sapiens) (P48729 2-337 limits assumed): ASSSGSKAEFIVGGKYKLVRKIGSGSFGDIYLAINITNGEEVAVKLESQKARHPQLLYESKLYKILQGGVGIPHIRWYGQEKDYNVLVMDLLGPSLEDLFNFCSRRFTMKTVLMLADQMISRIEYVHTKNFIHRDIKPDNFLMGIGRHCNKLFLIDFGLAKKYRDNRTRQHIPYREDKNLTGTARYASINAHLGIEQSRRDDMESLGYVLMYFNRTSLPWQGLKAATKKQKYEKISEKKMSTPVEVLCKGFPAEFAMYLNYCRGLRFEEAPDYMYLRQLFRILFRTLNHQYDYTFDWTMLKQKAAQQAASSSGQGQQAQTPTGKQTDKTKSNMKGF
Chain of DNA-binding protein Ikaros (Homo sapiens) (Q13422 whole entry): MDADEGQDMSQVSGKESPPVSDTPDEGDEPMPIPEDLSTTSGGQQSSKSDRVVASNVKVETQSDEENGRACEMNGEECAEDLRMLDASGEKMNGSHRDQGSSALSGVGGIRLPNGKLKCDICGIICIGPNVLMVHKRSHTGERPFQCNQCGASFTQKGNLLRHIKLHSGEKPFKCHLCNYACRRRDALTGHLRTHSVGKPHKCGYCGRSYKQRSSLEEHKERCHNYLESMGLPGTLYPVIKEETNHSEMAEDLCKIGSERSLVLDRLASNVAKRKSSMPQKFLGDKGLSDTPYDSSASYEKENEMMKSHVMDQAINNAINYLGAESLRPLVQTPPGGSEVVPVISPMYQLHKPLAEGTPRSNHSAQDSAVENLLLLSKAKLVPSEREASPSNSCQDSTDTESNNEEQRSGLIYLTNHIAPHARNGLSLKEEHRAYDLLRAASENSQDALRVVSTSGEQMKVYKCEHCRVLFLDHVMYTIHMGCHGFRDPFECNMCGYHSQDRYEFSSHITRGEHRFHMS
Chain of Protein cereblon/DNA damage-binding protein 1 (Q96SW2 whole entry): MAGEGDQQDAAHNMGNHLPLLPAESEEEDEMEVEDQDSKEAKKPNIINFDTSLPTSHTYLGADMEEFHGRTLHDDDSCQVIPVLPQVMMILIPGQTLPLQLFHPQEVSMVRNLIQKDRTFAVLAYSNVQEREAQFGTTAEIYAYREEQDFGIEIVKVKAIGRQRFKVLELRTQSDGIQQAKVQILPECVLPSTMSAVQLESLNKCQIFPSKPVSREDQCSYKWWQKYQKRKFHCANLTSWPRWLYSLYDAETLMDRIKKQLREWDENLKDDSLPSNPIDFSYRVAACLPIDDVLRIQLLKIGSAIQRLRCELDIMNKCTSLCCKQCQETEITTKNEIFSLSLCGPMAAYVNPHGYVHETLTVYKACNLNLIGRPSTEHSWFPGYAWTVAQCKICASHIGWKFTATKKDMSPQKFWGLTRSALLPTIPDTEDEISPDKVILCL
Chain of Protein cereblon/DNA damage-binding protein 1 (Q16531 whole entry, further chain): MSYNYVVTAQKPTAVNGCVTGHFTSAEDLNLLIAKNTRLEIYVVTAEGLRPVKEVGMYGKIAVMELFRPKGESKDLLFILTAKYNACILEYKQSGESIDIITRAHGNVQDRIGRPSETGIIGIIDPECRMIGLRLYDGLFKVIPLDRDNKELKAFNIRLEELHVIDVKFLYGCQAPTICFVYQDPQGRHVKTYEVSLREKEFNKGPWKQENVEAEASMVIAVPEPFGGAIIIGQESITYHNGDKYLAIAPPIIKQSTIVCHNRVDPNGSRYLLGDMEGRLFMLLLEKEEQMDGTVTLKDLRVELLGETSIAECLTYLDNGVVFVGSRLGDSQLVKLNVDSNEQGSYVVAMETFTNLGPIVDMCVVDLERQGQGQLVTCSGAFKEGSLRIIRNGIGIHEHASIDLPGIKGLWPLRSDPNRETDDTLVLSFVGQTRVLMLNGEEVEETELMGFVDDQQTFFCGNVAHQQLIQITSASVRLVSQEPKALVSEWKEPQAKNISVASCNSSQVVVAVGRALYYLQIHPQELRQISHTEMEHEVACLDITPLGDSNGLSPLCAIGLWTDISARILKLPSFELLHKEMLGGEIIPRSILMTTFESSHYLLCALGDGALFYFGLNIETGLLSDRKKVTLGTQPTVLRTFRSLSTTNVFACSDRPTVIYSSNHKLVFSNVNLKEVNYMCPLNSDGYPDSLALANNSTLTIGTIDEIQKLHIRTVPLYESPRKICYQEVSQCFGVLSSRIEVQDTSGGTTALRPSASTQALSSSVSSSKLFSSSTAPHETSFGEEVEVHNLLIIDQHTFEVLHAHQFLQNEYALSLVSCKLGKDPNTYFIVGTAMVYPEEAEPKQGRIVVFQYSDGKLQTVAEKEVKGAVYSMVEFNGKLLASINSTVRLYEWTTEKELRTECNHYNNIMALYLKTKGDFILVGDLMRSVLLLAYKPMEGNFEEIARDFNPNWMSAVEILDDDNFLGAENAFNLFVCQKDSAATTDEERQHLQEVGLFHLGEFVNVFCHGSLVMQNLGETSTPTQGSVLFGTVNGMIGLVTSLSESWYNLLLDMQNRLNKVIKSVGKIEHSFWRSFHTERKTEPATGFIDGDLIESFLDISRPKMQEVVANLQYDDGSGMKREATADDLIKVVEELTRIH

SMILES: Cc1nc(Nc2ncc(C(=O)Nc3c(C)cccc3Cl)s2)cc(N2CCN(CCCNC(=O)COc3ccc(N4CCC(=O)NC4=O)cc3)CC2)n1
permeability [1]: Impermeable | Activity [2]: inactive | Activity [3]: inactive | Emax [4]: 66% | DC50 [5]: 15 nM | CC50 (KOPTK1 [6]): 28 nM | Activity [7]: inactive | DC50 [8]: 8 nM | CC50 (KOPTK1 [9]): 0.005 nM | Stability [10]: Unstable | T1/2 [11]: > 48 h

SMILES: O=C1CCN(c2ccc(N3CCNCC3)cc2)C(=O)N1
Activity (KOPTK1 [9]): inactive

SMILES: Cc1nc(Nc2ncc(C(=O)Nc3c(C)cccc3Cl)s2)cc(N2CCN(CCCC(=O)N3CCN(c4ccc(C5CCC(=O)NC5=O)cc4)CC3)CC2)n1 (stereo not drawn)
permeability [1]: Impermeable | DC50 [5]: 8 nM | CC50 (KOPTK1 [6]): 0.005 nM | Stability [10]: Unstable

SMILES: Cc1nc(Nc2ncc(C(=O)Nc3c(C)cccc3Cl)s2)cc(N2CCN(CCCNC(=O)COc3ccc(C4CCC(=O)NC4=O)cc3)CC2)n1 (stereo not drawn)
permeability [1]: Impermeable | DC50 [5]: 6 nM | CC50 (KOPTK1 [6]): 0.24 nM | Stability [10]: Unstable | T1/2 [11]: > 48 h

SMILES: Cc1nc(Nc2ncc(C(=O)Nc3c(C)cccc3Cl)s2)cc(N2CCN(CCCNC(=O)COc3cccc4c3C(=O)N(C3CCC(=O)NC3=O)C4=O)CC2)n1 (stereo not drawn)
permeability [1]: Impermeable | Activity [12]: inactive | DC50 [5]: 13 nM | CC50 (KOPTK1 [6]): 8 nM | CC50 (KOPTK1 [9]): 10 nM | Stability [10]: Unstable | IC50 [13]: 1030 nM | T1/2 [11]: 13 h

SMILES: Cc1nc(Nc2ncc(C(=O)Nc3c(C)cccc3Cl)s2)cc(N2CCN(CCCC(=O)N3CCN(c4ccc(N5CCC(=O)NC5=O)cc4)CC3)CC2)n1
permeability [1]: Impermeable | Activity [2]: inactive | Activity [3]: inactive | Emax [4]: 98.4% | CC50 (KOPTK1 [6]): 37 nM | Activity [7]: inactive | Stability [10]: Unstable

half-life [14]: 0.82 h
SMILES: Cc1nc(Nc2ncc(C(=O)Nc3c(C)cccc3Cl)s2)cc(N2CCN(CCO)CC2)n1.O [DASATINIB]

SMILES: O=C(O)COc1ccc(N2CCC(=O)NC2=O)cc1
Activity (KOPTK1 [9]): inactive
